The source of these data is ChEMBL document CHEMBL1140413, “Synthesis and in vitro evaluation of inhibitors of intestinal cholesterol absorption” (2005).

Broadly, the inhibition is the change of the read-out against control, counted positive when it falls. As usually defined, the ED50 is the dose at which the effect has come halfway, by size or by number of responders. Higher therefore signals weaker potency.

The species named for one assay is Oryctolagus cuniculus. The assay can be described thus: Percent inhibition against cholesterol absorption in brush border membrane vesicle using rabbit small intestine at concentration of 6 uM.
Conditions: not given
Format: functional. In outline: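 Cholesterol uptake into brush border membrane vesicles prepared from rabbit whole small intestine, with membrane receptors left intact. Test compounds at a nominal 6 µM; read-out is % inhibition of cholesterol uptake. Average standard deviations ±3% inhibition.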
`O=C1[C@H](CCCc2ccc(F)cc2)[C@@H](c2ccc(O[C@@H]3O[C@H](CO)[C@@H](O[C@@H]4O[C@H](CO)[C@@H](O)[C@@H](O)[C@H]4O)[C@@H](O)[C@H]3O)cc2)N1c1ccc(F)cc1`: the inhibition stood at 3%.
For `O=C1[C@H](CC[C@H](O)c2ccc(F)cc2)[C@@H](c2ccc(OS(=O)(=O)C[C@@H]3O[C@H](CO)[C@@H](O[C@@H]4O[C@H](CO)[C@@H](O)[C@@H](O)[C@H]4O)[C@@H](O)[C@H]3O)cc2)N1c1ccc(F)cc1`, the inhibition was 41%.
Regarding `COC1OC(CS(=O)(=O)Oc2ccc(C[C@@H](CCC(O)c3ccc(F)cc3)CNc3ccc(F)cc3)cc2)C(O)C(O)C1O` (stereo partly specified), the inhibition was 3%.
On the same count and under the same terms, the value for `O=S(=O)(CC1OC(CO)C(O)C(O)C1O)Oc1ccc([C@@H]2[C@@H](CCC(O)c3ccc(F)cc3)CN2c2ccc(F)cc2)cc1` (stereo partly specified) was 20%; that for `O=C1[C@H](CCCc2ccc(F)cc2)[C@@H](c2ccc(OS(=O)(=O)C[C@@H]3O[C@H](CO)[C@@H](O[C@@H]4O[C@H](CO)[C@@H](O)[C@@H](O)[C@H]4O)[C@@H](O)[C@H]3O)cc2)N1c1ccc(F)cc1` was 10%.
As to `O=C1[C@H](CCC(O)c2ccc(F)cc2)[C@@H](c2ccc(OCC3OC(CO)C(O)C(O)C3O)cc2)N1c1ccc(F)cc1` (stereo partly specified), the inhibition was found to be 15%.
Turning to `CS(=O)(=O)Oc1ccc([C@@H]2[C@@H](CCC(O)c3ccc(F)cc3)C(=O)N2c2ccc(F)cc2)cc1` (stereo partly specified), the inhibition came out at 30%.
As to `O=C1[C@H](CCC(O)c2ccc(F)cc2)[C@@H](c2ccc(OS(=O)(=O)CC3OC(CO)C(O)C(O)C3O)cc2)N1c1ccc(F)cc1` (stereo partly specified), the inhibition was determined as 15%.
On to `O=C(O)[C@H]1O[C@@H](Oc2ccc([C@@H]3[C@@H](CCC(O)c4ccc(F)cc4)C(=O)N3c3ccc(F)cc3)cc2)[C@H](O)[C@H](O)[C@@H]1O` (stereo partly specified), for which the inhibition is 19%.
As for `O=C1[C@H](CC[C@H](O)c2ccc(F)cc2)[C@@H](c2ccc(O[C@@H]3O[C@H](CO)[C@@H](O)[C@@H](O)[C@H]3O)cc2)N1c1ccc(F)cc1`, the inhibition came out at 14%.
On the same count and under the same terms, the value for `CS(=O)(=O)Oc1ccc([C@@H]2[C@@H](CCC(O)c3ccc(F)cc3)CN2c2ccc(F)cc2)cc1` (stereo partly specified) was 22%; that for `O=C1[C@H](CCCc2ccccc2)[C@@H](c2ccccc2)N1c1ccc(F)cc1` (racemic) was 2%.
As to `Fc1ccc(N2C[C@H](CCCc3ccccc3)[C@H]2c2ccccc2)cc1` (racemic), the inhibition stood at 2%.
Consider `O=C1[C@H](CCC(O)c2ccc(F)cc2)[C@@H](c2ccc(O[C@@H]3O[C@H](CO)[C@@H](O[C@@H]4O[C@H](CO)[C@@H](O)[C@@H](O)[C@H]4O)[C@@H](O)[C@H]3O)cc2)N1c1ccc(F)cc1` (stereo partly specified), for which the inhibition came out at 27%.
Same read-out and setting: the value for `CO[C@H]1O[C@@H](COc2ccc([C@@H]3[C@@H](CC[C@H](O)c4ccc(F)cc4)C(=O)N3c3ccc(F)cc3)cc2)[C@@H](O)[C@H](O)[C@@H]1O` was 13%; that for `O=C1[C@H](CC[C@H](O)c2ccc(F)cc2)[C@@H](c2ccc(O)cc2)N1c1ccc(F)cc1` [EZETIMIBE] was 16%; that for `O=C1[C@H](CCC(O)c2ccc(F)cc2)[C@@H](c2ccc(OS(=O)(=O)c3ccccc3)cc2)N1c1ccc(F)cc1` (stereo partly specified) was 26%.
Same read-out and setting: the value for `CS(=O)(=O)Oc1ccc(C[C@@H](CCC(O)c2ccc(F)cc2)CNc2ccc(F)cc2)cc1` (stereo partly specified) was -2%; that for `COC1OC(CS(=O)(=O)Oc2ccc([C@@H]3[C@@H](CCC(O)c4ccc(F)cc4)CN3c3ccc(F)cc3)cc2)C(O)C(O)C1O` (stereo partly specified) was 27%; that for `CC(C)(C)Oc1ccc([C@@H]2[C@@H](CCC(O)c3ccc(F)cc3)C(=O)N2c2ccc(F)cc2)cc1` (stereo partly specified) was 10%.
On to `COC1OC(CS(=O)(=O)Oc2ccc([C@@H]3[C@@H](CCCc4ccc(F)cc4)CN3c3ccc(F)cc3)cc2)C(O)C(O)C1O` (stereo partly specified), for which the inhibition was found to be 4%.
On to `O=S(=O)(Oc1ccc([C@@H]2[C@@H](CCC(O)c3ccc(F)cc3)CN2c2ccc(F)cc2)cc1)c1ccccc1` (stereo partly specified), for which the inhibition stood at 19%.
Consider `COC1OC(CS(=O)(=O)Oc2ccc([C@@H]3[C@@H](CCC(O)c4ccc(F)cc4)C(=O)N3c3ccc(F)cc3)cc2)C(O)C(O)C1O` (stereo partly specified), for which the inhibition came out at 20%.
Still for that read-out and setting: next, `O=C1[C@H](CC[C@H](O)c2ccc(F)cc2)[C@@H](c2ccc(OC[C@@H]3O[C@H](CO)[C@@H](O[C@@H]4O[C@H](CO)[C@@H](O)[C@@H](O)[C@H]4O)[C@@H](O)[C@H]3O)cc2)N1c1ccc(F)cc1`: 28%.

The next assay relates to Cricetinae gen. sp. The assay is described as follows: Effective dose required for reduction of liver cholesterol ester using 7-day cholesterol-fed hamster model. Format: functional. The settings on record: 168 h.
Consider `COc1ccc([C@@H]2[C@@H](CCCc3ccccc3)C(=O)N2c2ccc(OC)cc2)cc1` [SCH-48461], for which the ED50 is 2.2 mg/kg/day.
Consider `O=C1[C@H](CC[C@H](O)c2ccc(F)cc2)[C@@H](c2ccc(O)cc2)N1c1ccc(F)cc1` [EZETIMIBE], for which the ED50 worked out at 0.04 mg/kg/day.
